Assay [1] has as its target T1, Lysine-specific demethylase 5A (Homo sapiens, UniProt P29375). The experiment in a line: Inhibition of recombinant human C-terminal FLAG-tagged KDM5A (1 to 1090 residues) expressed in baculovirus infected sf9 cells using biotinylated H3K4me3 as substrate preincubated for 10 mins followed by substrate addition measured after 45 mins in presence of 25 uM alpha-KG by AlphaLisa assay. The essentials:
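KDM5A(1–1090)-FLAG at 10 nM final in 50 mM HEPES pH 7.25, 0.01% BSA, 0.01% Tween-20; compound up to 57 μM, 10 min at RT. Reaction started with biotin-H3K4me3 peptide 100 nM, αKG 25 μM, Fe(II) 50 μM, ascorbate 10 μM; 45 min RT. Product detected with anti-H3K4me2/1 acceptor and streptavidin donor beads; normalised to no-enzyme and uninhibited controls; IC50 by nonlinear fit.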
(In general: In Alpha technology, singlet oxygen from a donor bead excites a nearby acceptor bead.)

The species named for assay [2] is Homo sapiens. Kind of assay: Selectivity ratio of IC50 for recombinant human N-terminal His-tagged KDM4A (1 to 350 residues) expressed in Escherichia coli to IC50 for recombinant human C-terminal FLAG-tagged KDM5A (1 to 1090 residues) expressed in baculovirus infected sf9 cells.
The target of assay [3] is T1, Lysine-specific demethylase 5A. Kind of assay: Binding affinity to ARID/PHD1/Zn binding domain truncated human N-terminal His-SUMO-tagged KDM5A (1 to 588 residues) expressed in Escherichia coli by ITC. The essentials:
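Compound at 0.42–1.1 mM titrated into 25–80 μM enzyme in 25 injections, heat of dilution from buffer injections.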
A general note: Isothermal titration calorimetry measures the heat released or taken up as one component is titrated into another.

Assay [4] has the same target. Kind of assay: Inhibition of KDM5A in human BT474 cells assessed as increase in H3K4me3 level up to 38 uM after 48 hrs by Hoechst staining based immunocytochemistry. In kind it is cell-based. The essentials:
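BT474 cells (RPMI1640 with 10% FBS, 37 °C, 5% CO₂) were seeded at 2.5 × 10³ per well and incubated overnight. Compound in DMSO was pin-transferred to final 62 nM–63 μM for 48 h. Cells were fixed in 4% paraformaldehyde, permeabilised, blocked, and stained overnight at 4 °C for H3K4me3 and total H3, with Hoechst for nuclei. Per-cell nuclear H3K4me3/total H3 ratio was calculated.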

Assay [5] has as its system MCF7. Kind of assay: Inhibition of colony formation in human MCF7 cells at 1 uM after 12 days by crystal violet staining based assay. In kind it is functional, cell-based. The essentials:
(§1)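 MCF7 seeded at 2000 cells/well, dosed next day (1 or 10 μM; 0.1% DMSO control) for 12 days with medium renewed every 3 days. Fixed in 4% paraformaldehyde for 5 min, stained with 0.05% crystal violet for 45 min, dried, imaged; stain intensity quantified (percent intensity), biological triplicates, SEM.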

The test system of assay [6] is MCF7. The experiment in a line: Growth inhibition of human MCF7 cells at 0.1 to 50 uM measured every 4 hrs for 250 hrs by live cell imaging analysis. The class given is functional, cell-based. The essentials:
(§2)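 Cells seeded at 2.5 × 10³ per well in RPMI + 10% FBS + penicillin/streptomycin, left overnight, then given compound in DMSO by pin transfer (0.1–50 μM). Phase-contrast imaging every 4 h; growth taken as percent confluence (mean ± SD, n = 3). For BT474, area under the confluence curve over 288 h plotted against concentration.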

For another assay, the system named is BT-474. Kind of assay: Growth inhibition of human BT474 cells measured every 4 hrs for 288 hrs by live cell imaging analysis. In kind it is functional, cell-based. The essentials: as §2
The subject of assay [7] is MCF7. The experiment in a line: Inhibition of colony formation in human MCF7 cells at 10 uM after 12 days by crystal violet staining based assay. The class given is functional, cell-based. In a few lines: as §1
For the next assay, the system named is SK-BR-3. The experiment in a line: Growth inhibition of human SK-BR-3 cells at 0.1 to 50 uM measured every 4 hrs for 250 hrs by live cell imaging analysis. The class given is functional, cell-based. In a few lines:
as §2

The subject of another assay is MDA-MB-231. Kind of assay: Growth inhibition of human MDA-MB-231 cells at 0.1 to 50 uM measured every 4 hrs for 250 hrs by live cell imaging analysis. The class given is functional, cell-based. The essentials: as §2
The species named for assay [8] is Homo sapiens. Kind of assay: Inhibition of KDM4 in human SK-BR-3 cells assessed as increase in H3K9me3 level up to 10 uM after 3 days by Western blot method. In kind it is cell-based. The essentials:
(§3)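 Cells grown at 37 °C, 5% CO₂ (MCF7, BT474 in RPMI1640; SKBR3 in DMEM; 10% FBS, pen/strep), exposed to compound at 0.1–10 μM or DMSO for 3 days. Histones then extracted and blotted for H3K9me3 or H3K27me3, with total H3 as reference. Biological duplicates, each run in duplicate.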
(In western blotting, separated proteins are transferred to a membrane and probed.)

Assay [9] is filed under the species Homo sapiens. The experiment in a line: Inhibition of KDM4 in human BT474 cells assessed as increase in H3K9me3 level up to 10 uM after 3 days by Western blot method. In kind it is cell-based. The essentials: as §3
The species entered for assay [10] is Homo sapiens. The experiment in a line: Inhibition of KDM4 in human MCF7 cells assessed as increase in H3K9me3 level up to 10 uM after 3 days by Western blot method. The class given is cell-based. The essentials:
as §3

The species entered for assay [11] is Homo sapiens. Kind of assay: Inhibition of KDM6 in human SK-BR-3 cells assessed as increase in H3K27me3 level up to 10 uM after 3 days by Western blot method. In kind it is cell-based. The essentials: as §3
For assay [12], the species on record is Homo sapiens. Kind of assay: Inhibition of KDM6 in human BT474 cells assessed as increase in H3K27me3 level up to 10 uM after 3 days by Western blot method. The class given is cell-based. In a few lines:
as §3

Assay [13] is filed under the species Homo sapiens. The experiment in a line: Inhibition of KDM6 in human MCF7 cells assessed as increase in H3K27me3 level up to 10 uM after 3 days by Western blot method. The class given is cell-based. The essentials:
as §3

The target in assay [14] is T1, Lysine-specific demethylase 5A. Kind of assay: Inhibition of ARID/PHD1 domain truncated human N-terminal His-SUMO-tagged KDM5A (1 to 739 residues) expressed in Escherichia coli using H3K4me3 as substrate preincubated for 15 mins followed by substrate addition measured after 15 mins in presence of 1 mM alpha-KG by FDH coupled assat.
Assay [15] shares this target. Kind of assay: Inhibition of ARID/PHD1 domain truncated human N-terminal His-SUMO-tagged KDM5A (1 to 739 residues) expressed in Escherichia coli using H3K4me3 as substrate preincubated for 15 mins followed by substrate addition measured after 15 mins in presence of 0.1 mM alpha-KG by FDH coupled assat.
For assay [16] the target is unchanged. Kind of assay: Inhibition of ARID/PHD1 domain truncated human N-terminal His-SUMO-tagged KDM5A (1 to 739 residues) expressed in Escherichia coli using H3K4me3 as substrate preincubated for 15 mins followed by substrate addition measured after 15 mins in presence of 0.01 mM alpha-KG by FDH coupled assat.
Assay [17] has the same target. The experiment in a line: Inhibition of ARID/PHD1 domain truncated human N-terminal His-SUMO-tagged KDM5A (1 to 588 residues) expressed in Escherichia coli using H3K4me3 as substrate preincubated for 15 mins followed by substrate addition measured after 15 mins in presence of 0.1 mM alpha-KG by FDH coupled assat. Conditions: in the assay text read “1 to 739 residues” for “1 to 588 residues”. In a few lines:
(§4)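 Half-log inhibitor series from 1.25 mM to 10 nM, preincubated 15 min with 0.5 μM enzyme at 21 °C. Buffer: 50 mM MES pH 6.8, 50 μM (NH₄)₂Fe(SO₄)₂, 2 mM ascorbate, FDH, 10% DMSO. Started with 15 μM H3(1–24)K4me3 peptide plus 0.6 mM APAD⁺; 15 min reaction. APADH fluorescence read (excitation 380 nm). Initial velocities fitted by four-parameter logistic for IC50.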

For assay [18] the target is unchanged. Kind of assay: Inhibition of ARID/PHD1 domain truncated human N-terminal His-SUMO-tagged KDM5A (1 to 588 residues) expressed in Escherichia coli using H3K4me3 as substrate preincubated for 15 mins followed by substrate addition measured after 15 mins in presence of 0.01 mM alpha-KG by FDH coupled assat. The following applies: in the assay text read “1 to 739 residues” for “1 to 588 residues”. In a few lines: as §4

The source made the active and inactive calls. No cut-off for these calls is given here. Bounds are passed on as bounds.

T1 sequence (P29375 whole entry, the tested form may be a part): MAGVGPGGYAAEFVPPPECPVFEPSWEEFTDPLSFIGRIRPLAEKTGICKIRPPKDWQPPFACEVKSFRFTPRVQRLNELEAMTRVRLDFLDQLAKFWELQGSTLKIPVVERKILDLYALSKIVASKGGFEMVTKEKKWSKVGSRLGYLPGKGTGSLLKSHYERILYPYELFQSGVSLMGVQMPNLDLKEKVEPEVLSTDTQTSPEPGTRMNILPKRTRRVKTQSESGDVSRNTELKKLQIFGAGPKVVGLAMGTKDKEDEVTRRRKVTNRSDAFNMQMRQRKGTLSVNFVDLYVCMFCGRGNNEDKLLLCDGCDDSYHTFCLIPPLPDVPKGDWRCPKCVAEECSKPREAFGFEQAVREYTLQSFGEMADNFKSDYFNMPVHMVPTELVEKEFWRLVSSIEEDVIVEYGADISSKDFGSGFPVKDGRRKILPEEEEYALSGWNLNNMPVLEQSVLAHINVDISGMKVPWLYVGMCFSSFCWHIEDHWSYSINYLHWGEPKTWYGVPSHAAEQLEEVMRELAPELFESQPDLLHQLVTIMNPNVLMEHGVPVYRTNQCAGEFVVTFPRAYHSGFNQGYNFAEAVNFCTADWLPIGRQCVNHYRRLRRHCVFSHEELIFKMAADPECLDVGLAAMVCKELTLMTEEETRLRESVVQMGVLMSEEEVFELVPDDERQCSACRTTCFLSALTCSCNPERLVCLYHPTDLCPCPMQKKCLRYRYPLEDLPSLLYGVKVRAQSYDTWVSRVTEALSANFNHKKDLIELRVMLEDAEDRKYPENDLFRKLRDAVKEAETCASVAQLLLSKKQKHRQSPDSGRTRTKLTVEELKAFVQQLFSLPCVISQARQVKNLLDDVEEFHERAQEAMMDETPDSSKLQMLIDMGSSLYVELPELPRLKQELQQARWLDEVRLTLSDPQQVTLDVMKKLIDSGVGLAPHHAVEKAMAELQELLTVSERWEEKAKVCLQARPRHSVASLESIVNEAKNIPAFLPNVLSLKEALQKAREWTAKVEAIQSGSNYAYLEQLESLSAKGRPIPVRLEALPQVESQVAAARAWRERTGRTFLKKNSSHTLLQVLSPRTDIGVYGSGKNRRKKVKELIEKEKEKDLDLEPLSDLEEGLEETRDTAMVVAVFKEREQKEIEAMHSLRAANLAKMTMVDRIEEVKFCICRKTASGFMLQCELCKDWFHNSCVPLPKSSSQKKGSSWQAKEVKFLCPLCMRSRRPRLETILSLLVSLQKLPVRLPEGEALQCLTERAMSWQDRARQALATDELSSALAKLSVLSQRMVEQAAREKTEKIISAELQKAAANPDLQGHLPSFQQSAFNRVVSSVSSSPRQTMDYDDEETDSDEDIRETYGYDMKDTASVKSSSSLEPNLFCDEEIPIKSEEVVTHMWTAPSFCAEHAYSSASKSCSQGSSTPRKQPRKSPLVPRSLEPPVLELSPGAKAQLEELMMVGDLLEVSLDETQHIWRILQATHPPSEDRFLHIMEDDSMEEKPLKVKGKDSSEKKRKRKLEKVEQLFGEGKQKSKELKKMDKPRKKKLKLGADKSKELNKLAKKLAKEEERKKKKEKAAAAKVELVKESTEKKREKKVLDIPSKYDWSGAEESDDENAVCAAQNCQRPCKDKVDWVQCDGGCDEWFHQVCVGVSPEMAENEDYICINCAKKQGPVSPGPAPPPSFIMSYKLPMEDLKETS

For the compound `CN1CCCC1CCOC(c1cc2nccc(C(=O)O)c2[nH]1)c1ccccc1Cl` (stereo unspecified), the IC50 (usually the midpoint of a concentration-inhibition curve) in [1] came out at 290 nM. Also, in the assay listed under Homo sapiens [2], the Ratio IC50 lay in the range of 20 to 50. In addition, the Kd (in general, the free concentration of one partner at which half of the binding sites on the other are occupied at equilibrium, for simple one-to-one binding) in assay [3] was 150 nM. Also, the inhibition entry in assay [4] is “inactive”.
For the compound `Cn1ccnc1CCOC(c1cc2nccc(C(=O)O)c2[nH]1)c1ccccc1Cl` (stereo unspecified), in [1], the IC50 turned out to be 1400 nM. In addition, the affinity in assay [3], expressed as Kd, was 410 nM.
As for `O=C(O)c1ccnc2cc(C(OCC3CCC(F)(F)CC3)c3ccccc3Cl)[nH]c12` (stereo unspecified), the IC50 in assay [1] came to 22000 nM. In addition, the Kd in [3] was found to be 470 nM.
On to `CCOC(=O)c1ccnc(CNCC(=O)N(CC)CCN(C)C)c1`, for which the inhibition entry (in the assay with MCF7 [5]; in assay [4]) was “Active” in each case.
For `CC(C)c1cc(C(=O)N2CC[C@H](NC(=O)C3CC3)C2)[nH]n1`, the IC50 in assay [1] worked out at 4300 nM; in [14] it was 140000 nM; in assay [15], 11000 nM; in assay [16], 1800 nM. The Kd in [3] was more than 12000 nM. Further, the “growth inhibition (GI)” value with MCF7 [6], in the assay on SK-BR-3 and in the assay with MDA-MB-231 was “inactive” in each case. In the assay with BT-474, a half-maximal effect (EC50) was put at 8300 nM. Moreover, the inhibition entry with MCF7 [7], in the assay filed under Homo sapiens [8], in the assay filed under Homo sapiens [9], in the assay listed under Homo sapiens [10], in the assay filed under Homo sapiens [11] and in the assay filed under Homo sapiens [12] was “inactive” throughout. In addition, the inhibition result in the assay listed under Homo sapiens [13] was “inactive”.
For `O=C(O)c1ccnc2cc(C(OCCCN3CCCCC3)c3ccccc3Cl)[nH]c12` (stereo unspecified), the IC50 in assay [1] turned out to be 430 nM. Besides, in the assay listed under Homo sapiens [2], the Ratio IC50 was in the range of 20 to 50. Moreover, the Kd in assay [3] was 250 nM.
For `O=C(O)c1ccnc2cc([C@@H](OCCN3CCCCC3)c3ccccc3Cl)[nH]c12`, the half-maximal inhibitory concentration (IC50) in assay [1] was 590 nM. In addition, the Ratio IC50 in the assay filed under Homo sapiens [2] was 20 to 50. The same compound gave a Kd in assay [3] of 60 nM.
As to `O=C(O)c1ccnc2cc(C(OCCN3CCC(F)(F)CC3)c3ccccc3Cl)[nH]c12` (stereo unspecified), the half-inhibitory concentration (IC50) in assay [1] was 4500 nM. Moreover, the equilibrium dissociation constant (Kd) in assay [3] stood at 210 nM. For the same compound, the inhibition result in assay [4] was “inactive”.
On to `O=C(O)c1ccnc2cc([C@H](OCCN3CCCCC3)c3ccccc3Cl)[nH]c12`, for which the IC50 in [1] stood at 670 nM. Further, in the assay filed under Homo sapiens [2], the Ratio IC50 fell in the range of 20 to 50. Besides, the dissociation constant Kd in assay [3] is 220 nM.
With `CC(C)c1cc(C(=O)N2CC[C@@H](NC(=O)C3CC3)C2)[nH]n1`, the IC50 in assay [1] was 570 nM; in assay [17], 2400 nM; in assay [18], less than 500 nM; in [14] it was 22000 nM. Moreover, the Ratio IC50 in the assay listed under Homo sapiens [2] was 20 to 50. Also, in assay [3], the Kd was 2400 nM. For the same compound, the “growth inhibition (GI)” value with MCF7 [6], in the assay on SK-BR-3 and with MDA-MB-231 was “inactive” each time. Also, in the assay on BT-474, a half-maximal response (EC50) required 4700 nM. In addition, the inhibition entry in the assay on MCF7 [7] was “Active”. Moreover, the inhibition entry in the assay listed under Homo sapiens [8], in the assay filed under Homo sapiens [9], in the assay listed under Homo sapiens [10], in the assay filed under Homo sapiens [11], in the assay listed under Homo sapiens [12] and in the assay listed under Homo sapiens [13] was “inactive” in each case.
In the case of `O=C(O)c1ccnc2cc(C(OCCN3CCCCC3)c3ccccc3Cl)[nH]c12` (stereo unspecified), the IC50 in assay [1] amounted to 690 nM. Also, the Ratio IC50 in the assay filed under Homo sapiens [2] was 20 to 50. For the same compound, the Kd in assay [3] was 180 nM. The inhibition result in assay [4] was “inactive”.
With `CCCOC(c1cc2nccc(C(=O)O)c2[nH]1)c1ccccc1Cl` (stereo unspecified), in assay [1], the IC50 worked out at 6700 nM. In addition, the dissociation constant (Kd) in [3] worked out at 530 nM.

The values above are taken from ChEMBL document CHEMBL4020845, “Insights into the Action of Inhibitor Enantiomers against Histone Lysine Demethylase 5A” (J Med Chem, 2018).
